The values below come from ChEMBL document CHEMBL4382285, “Discovery of Novel Retigabine Derivatives as Potent KCNQ4 and KCNQ5 Channel Agonists with Improved Specificity” (ACS Med Chem Lett, 2019).

Assay type in all cases: cell-based
Data set [1] concerns the target Potassium voltage-gated channel subfamily KQT member 2 (Rattus norvegicus) (UniProt O88943). As to the kind of experiment: Activity at rat KCNQ2 expressed in CHOK1 cells assessed as ratio of amplitude of outward current in presence of test compound to amplitude of outward current in absence of test compound at 10 uM at -10 mV by whole cell patch clamp assay. An outline of the steps: (§1)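 CHO-K1 cells expressing the channel, whole-cell voltage clamp, compound at 10 μM. Read-out is the outward current ratio I/I0 with and without compound, taken at −10 mV. I/I0 > 1 counts as activation and < 1 as inhibition. More than four cells per compound.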
On the technique in general: The patch-clamp technique gives a direct electrical read-out from membranes.

Data set [2] has as its target T1, Potassium voltage-gated channel subfamily KQT member 4 (Homo sapiens) (UniProt P56696).
T1 sequence (whole entry): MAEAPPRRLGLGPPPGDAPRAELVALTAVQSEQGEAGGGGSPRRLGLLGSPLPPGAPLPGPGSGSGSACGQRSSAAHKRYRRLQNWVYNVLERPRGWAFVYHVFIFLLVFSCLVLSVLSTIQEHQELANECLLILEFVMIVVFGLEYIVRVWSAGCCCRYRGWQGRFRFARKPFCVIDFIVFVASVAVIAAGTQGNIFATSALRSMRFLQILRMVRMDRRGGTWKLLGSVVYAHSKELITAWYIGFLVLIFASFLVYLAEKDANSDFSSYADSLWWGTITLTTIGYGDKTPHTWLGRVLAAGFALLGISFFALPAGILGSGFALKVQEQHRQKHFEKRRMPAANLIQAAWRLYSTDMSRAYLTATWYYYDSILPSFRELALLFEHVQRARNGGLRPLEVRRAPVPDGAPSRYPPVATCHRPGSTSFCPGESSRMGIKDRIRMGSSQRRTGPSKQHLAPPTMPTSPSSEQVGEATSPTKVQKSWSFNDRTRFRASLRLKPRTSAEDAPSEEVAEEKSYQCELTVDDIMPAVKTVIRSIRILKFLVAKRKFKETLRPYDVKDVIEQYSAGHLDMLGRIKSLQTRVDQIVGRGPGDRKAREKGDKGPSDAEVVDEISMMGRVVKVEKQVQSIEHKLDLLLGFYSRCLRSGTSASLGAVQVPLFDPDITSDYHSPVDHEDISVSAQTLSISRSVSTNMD
As to the kind of experiment: Activity at human KCNQ4 expressed in CHOK1 cells assessed as ratio of amplitude of outward current in presence of test compound to amplitude of outward current in absence of test compound at 10 uM at -10 mV by whole cell patch clamp assay. An outline of the steps:
as §1

Data set [3] addresses T2, Potassium voltage-gated channel subfamily KQT member 5 (Homo sapiens, UniProt Q9NR82). Briefly: Activity at human KCNQ5 expressed in CHOK1 cells assessed as ratio of amplitude of outward current in presence of test compound to amplitude of outward current in absence of test compound at 10 uM at -10 mV by whole cell patch clamp assay. An outline of the steps: as §1
In data set [4] the target is T3, Potassium voltage-gated channel subfamily KQT member 4 (Homo sapiens, UniProt P56696).
T3 sequence (P56696 whole entry): T1 sequence (whole entry)
As to the kind of experiment: Agonist activity at human KCNQ4 expressed in CHOK1 cells by whole cell patch clamp assay. An outline of the steps:
(§2)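 Concentration–response by whole-cell voltage clamp in CHO-K1 cells transiently expressing the homomeric channel. EC50 and Hill coefficient come from fitting outward currents recorded across the tested concentrations.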

Data set [5] has as its target T2, Potassium voltage-gated channel subfamily KQT member 5. As to the kind of experiment: Agonist activity at human KCNQ5 expressed in CHOK1 cells by whole cell patch clamp assay. An outline of the steps:
as §2

Data set [6] deals with T4, Potassium voltage-gated channel subfamily KQT member 2 (Rattus norvegicus, UniProt O88943). As to the kind of experiment: Agonist activity at rat KCNQ2 expressed in CHOK1 cells by whole cell patch clamp assay. An outline of the steps:
as §2

Data set [7] addresses T5, Potassium voltage-gated channel subfamily KQT member 3 (Rattus norvegicus, UniProt O88944).
T5 sequence (O88944 whole entry): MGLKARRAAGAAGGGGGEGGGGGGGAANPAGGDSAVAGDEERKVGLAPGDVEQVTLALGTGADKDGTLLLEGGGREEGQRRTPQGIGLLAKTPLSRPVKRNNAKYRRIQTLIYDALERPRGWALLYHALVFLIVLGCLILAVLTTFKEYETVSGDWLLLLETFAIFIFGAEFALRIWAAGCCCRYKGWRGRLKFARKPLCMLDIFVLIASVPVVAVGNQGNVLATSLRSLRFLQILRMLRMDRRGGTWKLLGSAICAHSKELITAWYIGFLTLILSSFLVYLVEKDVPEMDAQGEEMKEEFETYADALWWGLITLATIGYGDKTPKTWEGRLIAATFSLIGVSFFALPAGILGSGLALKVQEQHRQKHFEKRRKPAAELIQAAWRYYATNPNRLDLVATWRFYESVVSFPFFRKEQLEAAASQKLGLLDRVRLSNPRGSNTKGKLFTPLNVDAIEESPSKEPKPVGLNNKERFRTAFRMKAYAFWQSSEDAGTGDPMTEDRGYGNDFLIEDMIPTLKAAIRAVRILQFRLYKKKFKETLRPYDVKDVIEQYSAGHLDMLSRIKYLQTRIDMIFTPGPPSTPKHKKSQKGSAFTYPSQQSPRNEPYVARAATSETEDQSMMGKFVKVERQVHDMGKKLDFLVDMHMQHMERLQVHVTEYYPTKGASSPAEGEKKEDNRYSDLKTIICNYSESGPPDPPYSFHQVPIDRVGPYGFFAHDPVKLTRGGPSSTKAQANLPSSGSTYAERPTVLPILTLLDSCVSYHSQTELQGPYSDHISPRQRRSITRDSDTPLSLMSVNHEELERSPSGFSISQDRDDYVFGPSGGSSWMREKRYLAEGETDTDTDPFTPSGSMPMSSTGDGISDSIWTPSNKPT
Briefly: Agonist activity at rat KCNQ3 expressed in CHOK1 cells assessed as increase in amplitude of outward current at 10 uM by whole cell patch clamp assay relative to control. An outline of the steps: (§3)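 Individual KCNQ subtypes and KCNQ2/3 heteromers transfected into CHO cells, whole-cell recording before and after 10 μM compound. Cells held at −80 mV, stepped from −90 to +60 mV in 10 mV increments for 1500 ms, then to −120 mV for 500 ms. Currents compared at −10 and +60 mV.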

The target in data set [8] is Voltage-gated potassium channel, KQT; KCNQ2(Kv7.2)/KCNQ3(Kv7.3) (Homo sapiens, UniProt O43526+O43525). Briefly: Agonist activity at KCNQ2/KCNQ3 (unknown origin) expressed in CHOK1 cells assessed as increase in amplitude of outward current at 10 uM by whole cell patch clamp assay relative to control. An outline of the steps: as §3
Data set [9] deals with T4, Potassium voltage-gated channel subfamily KQT member 2. Briefly: Activation of rat homomeric KCNQ2 expressed in CHOK1 cells assessed as outward current amplitude up to 30 uM by whole cell patch clamp assay. An outline of the steps: (§4)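 Homomeric KCNQ2 in CHO-K1 cells, whole-cell voltage clamp, compound applied over 1–30 μM. Change in outward current amplitude was read against the pre-drug current, including at 30 μM.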

Data set [10] concerns the target Potassium voltage-gated channel subfamily KQT member 2 (Rattus norvegicus) (UniProt O88943). Briefly: Inhibition of rat homomeric KCNQ2 expressed in CHOK1 cells assessed as effect on outward current amplitude at 30 uM by whole cell patch clamp assay. An outline of the steps: as §4
The target is the same in data set [11]. Briefly: Effect on voltage-dependent activation of rat KCNQ2 expressed in CHOK1 cells assessed as negative shift in current activation curve at 10 uM by whole cell patch clamp assay.
Data set [12] deals with T1, Potassium voltage-gated channel subfamily KQT member 4 (Homo sapiens). As to the kind of experiment: Effect on voltage-dependent activation of human KCNQ4 expressed in CHOK1 cells assessed as negative shift in current activation curve at 10 uM by whole cell patch clamp assay.
Data set [13] has as its target Potassium voltage-gated channel subfamily KQT member 2 (Rattus norvegicus) (UniProt O88943). As to the kind of experiment: Channel opening activity at rat KCNQ2 expressed in CHOK1 cells at 10 uM at -60 mV by whole cell patch clamp assay.
For data set [14], the target named is T1, Potassium voltage-gated channel subfamily KQT member 4 (Homo sapiens). As to the kind of experiment: Channel opening activity at human KCNQ4 expressed in CHOK1 cells at 10 uM at -60 mV by whole cell patch clamp assay.

Active and inactive are the calls of the source. The calls are words filed in the database; no cut-off is given here.

Potassium voltage-gated channel subfamily KQT member 2 (Rattus norvegicus), sequence (O88943 whole entry): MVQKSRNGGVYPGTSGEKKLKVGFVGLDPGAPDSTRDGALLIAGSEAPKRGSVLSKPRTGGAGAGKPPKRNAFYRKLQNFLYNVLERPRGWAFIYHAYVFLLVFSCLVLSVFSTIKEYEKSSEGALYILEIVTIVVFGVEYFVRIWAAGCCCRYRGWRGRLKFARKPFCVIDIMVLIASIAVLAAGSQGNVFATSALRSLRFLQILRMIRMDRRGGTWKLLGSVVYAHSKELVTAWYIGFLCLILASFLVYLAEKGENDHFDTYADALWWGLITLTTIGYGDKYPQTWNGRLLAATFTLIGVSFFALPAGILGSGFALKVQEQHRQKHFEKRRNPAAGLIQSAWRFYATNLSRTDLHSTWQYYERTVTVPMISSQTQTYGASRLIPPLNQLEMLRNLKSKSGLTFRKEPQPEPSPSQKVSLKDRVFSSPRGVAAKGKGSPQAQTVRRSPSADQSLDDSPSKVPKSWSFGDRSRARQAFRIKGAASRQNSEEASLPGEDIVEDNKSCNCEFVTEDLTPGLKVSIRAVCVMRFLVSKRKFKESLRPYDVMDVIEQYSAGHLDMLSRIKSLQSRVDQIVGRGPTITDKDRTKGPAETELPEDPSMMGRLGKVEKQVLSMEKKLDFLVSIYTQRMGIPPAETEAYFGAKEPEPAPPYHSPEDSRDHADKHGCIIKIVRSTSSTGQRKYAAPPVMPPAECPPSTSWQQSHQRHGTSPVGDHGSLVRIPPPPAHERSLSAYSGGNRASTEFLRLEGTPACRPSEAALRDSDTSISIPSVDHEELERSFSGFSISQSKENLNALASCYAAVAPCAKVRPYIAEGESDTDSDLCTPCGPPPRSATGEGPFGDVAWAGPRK
T4 sequence (O88943 whole entry): as above
T2 sequence (Q9NR82 whole entry): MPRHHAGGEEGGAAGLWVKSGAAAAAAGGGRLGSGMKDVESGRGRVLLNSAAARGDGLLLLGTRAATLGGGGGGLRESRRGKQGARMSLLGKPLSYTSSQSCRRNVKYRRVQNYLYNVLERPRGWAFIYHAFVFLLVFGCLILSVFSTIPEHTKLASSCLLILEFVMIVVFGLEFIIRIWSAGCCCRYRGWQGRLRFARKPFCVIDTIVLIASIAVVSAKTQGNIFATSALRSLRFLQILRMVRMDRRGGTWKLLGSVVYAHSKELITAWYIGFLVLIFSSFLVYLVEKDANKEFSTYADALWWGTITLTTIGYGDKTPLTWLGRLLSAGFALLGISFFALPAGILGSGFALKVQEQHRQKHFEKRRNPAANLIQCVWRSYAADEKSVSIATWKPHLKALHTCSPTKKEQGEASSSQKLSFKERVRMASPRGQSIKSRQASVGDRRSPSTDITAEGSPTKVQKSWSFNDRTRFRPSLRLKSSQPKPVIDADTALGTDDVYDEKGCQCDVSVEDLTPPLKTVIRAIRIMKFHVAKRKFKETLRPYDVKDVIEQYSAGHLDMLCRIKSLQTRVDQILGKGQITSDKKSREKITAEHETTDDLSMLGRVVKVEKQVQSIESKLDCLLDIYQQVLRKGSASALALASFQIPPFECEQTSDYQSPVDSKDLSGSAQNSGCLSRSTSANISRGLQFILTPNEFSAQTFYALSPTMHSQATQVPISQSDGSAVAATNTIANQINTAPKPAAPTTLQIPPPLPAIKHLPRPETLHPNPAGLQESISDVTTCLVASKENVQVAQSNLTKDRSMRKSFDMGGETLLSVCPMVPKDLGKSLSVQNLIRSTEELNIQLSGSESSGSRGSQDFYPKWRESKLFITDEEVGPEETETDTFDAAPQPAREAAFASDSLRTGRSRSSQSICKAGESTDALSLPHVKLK
Voltage-gated potassium channel, KQT; KCNQ2(Kv7.2)/KCNQ3(Kv7.3), sequence (O43526 whole entry): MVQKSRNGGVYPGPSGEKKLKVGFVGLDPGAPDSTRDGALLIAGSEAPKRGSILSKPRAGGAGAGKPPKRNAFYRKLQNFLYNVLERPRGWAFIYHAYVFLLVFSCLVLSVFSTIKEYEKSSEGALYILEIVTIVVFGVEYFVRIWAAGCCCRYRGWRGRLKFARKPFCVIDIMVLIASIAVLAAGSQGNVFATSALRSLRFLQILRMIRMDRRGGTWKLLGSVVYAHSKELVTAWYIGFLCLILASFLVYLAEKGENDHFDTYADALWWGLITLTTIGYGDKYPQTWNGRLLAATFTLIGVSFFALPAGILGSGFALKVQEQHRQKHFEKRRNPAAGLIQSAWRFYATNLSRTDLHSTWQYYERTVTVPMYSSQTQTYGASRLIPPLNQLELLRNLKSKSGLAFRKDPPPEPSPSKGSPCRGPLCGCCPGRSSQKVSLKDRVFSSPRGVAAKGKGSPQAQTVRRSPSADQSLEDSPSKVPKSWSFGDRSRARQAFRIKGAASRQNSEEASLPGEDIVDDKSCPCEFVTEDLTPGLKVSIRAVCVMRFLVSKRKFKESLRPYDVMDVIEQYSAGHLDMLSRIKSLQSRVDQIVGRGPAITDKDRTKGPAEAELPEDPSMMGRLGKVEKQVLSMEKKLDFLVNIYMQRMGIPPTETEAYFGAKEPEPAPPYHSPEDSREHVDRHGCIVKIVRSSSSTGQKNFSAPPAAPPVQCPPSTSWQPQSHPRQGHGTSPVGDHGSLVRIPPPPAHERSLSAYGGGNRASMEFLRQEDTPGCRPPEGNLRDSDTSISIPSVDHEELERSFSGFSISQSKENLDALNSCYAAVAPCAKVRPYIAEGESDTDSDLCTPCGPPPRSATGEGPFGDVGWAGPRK
Voltage-gated potassium channel, KQT; KCNQ2(Kv7.2)/KCNQ3(Kv7.3), sequence (O43525 whole entry): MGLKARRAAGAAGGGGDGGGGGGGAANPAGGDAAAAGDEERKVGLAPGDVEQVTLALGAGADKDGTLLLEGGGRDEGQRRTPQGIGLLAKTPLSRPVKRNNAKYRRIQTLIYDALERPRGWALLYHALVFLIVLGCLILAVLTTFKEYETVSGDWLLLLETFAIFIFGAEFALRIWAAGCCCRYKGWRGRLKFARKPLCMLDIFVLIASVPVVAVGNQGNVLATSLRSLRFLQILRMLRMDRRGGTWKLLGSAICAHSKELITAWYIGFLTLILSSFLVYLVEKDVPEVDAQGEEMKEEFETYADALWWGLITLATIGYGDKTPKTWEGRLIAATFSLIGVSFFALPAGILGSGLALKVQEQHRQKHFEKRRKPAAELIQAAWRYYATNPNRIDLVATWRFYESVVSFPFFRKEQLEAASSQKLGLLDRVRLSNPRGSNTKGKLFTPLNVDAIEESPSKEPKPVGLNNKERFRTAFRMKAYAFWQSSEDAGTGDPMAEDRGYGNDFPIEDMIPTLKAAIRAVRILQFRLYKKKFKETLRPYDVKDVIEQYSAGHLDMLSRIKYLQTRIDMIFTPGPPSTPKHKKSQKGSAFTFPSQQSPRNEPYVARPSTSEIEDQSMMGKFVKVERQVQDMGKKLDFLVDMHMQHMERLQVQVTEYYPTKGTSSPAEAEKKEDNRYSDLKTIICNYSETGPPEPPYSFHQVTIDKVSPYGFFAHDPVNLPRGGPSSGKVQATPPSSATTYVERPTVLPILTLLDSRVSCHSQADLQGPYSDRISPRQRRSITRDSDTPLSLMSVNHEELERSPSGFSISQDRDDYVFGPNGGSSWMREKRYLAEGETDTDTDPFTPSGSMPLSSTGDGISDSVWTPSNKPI

In the case of `C#CCN(Cc1ccc(F)cc1)c1ccc(NC(=O)OCC)c(NC(=O)OC(C)(C)C)c1`, the Ratio in data set [1] came out at 1.16; in data set [2] it was 6.37; in data set [3], 4.58. Also, the values for the EC50 in data set [4], in data set [5] and in data set [6] were 780 nM, 1680 nM and greater than 30000 nM, respectively. The “fold change (FC)” value in [7] and in data set [8] was 1.5 throughout. Besides, in data set [9], the Activity entry is reported as “Not Active”. For the same molecule, the inhibition result in [10] was “Active”. The outcome in data set [11], in data set [12], in data set [13] and in data set [14] was inactive.
